{"data": "Published values collected from several papers", "LATS2": "Serine/threonine-protein kinase LATS2 (LATS2, Homo sapiens, UniProt Q9NRM7)", "AKR1B1": "Aldo-keto reductase family 1 member B1 (AKR1B1, Homo sapiens, UniProt P15121)", "TRPM8": "Transient receptor potential cation channel subfamily M member 8 (TRPM8, Homo sapiens, UniProt Q7Z2W7)", "SLC6A6": "Sodium- and chloride-dependent taurine transporter (SLC6A6, Homo sapiens, UniProt P31641)", "note": "Each line is one published result; the experiments were not run side by side."}
{"Structure (SMILES)": "Cc1cc(-c2ccnc3[nH]cc(F)c23)cc(F)c1[C@@]1(O)[C@H](C)CN(C2CCS(=O)(=O)CC2)C[C@@H]1C", "target": "LATS2", "read-out": "binding", "technique": "TR-FRET", "quantity": "Kd", "result": "0.0017 µM"}
{"Structure (SMILES)": "Cc1ncsc1-c1ccc(CNC(=O)[C@@H]2C[C@@H](O)CN2C(=O)[C@@H](NC(=O)COCCOCCOCCNC(=O)C[C@@H]2N=C(c3ccc(Cl)cc3)c3c(sc(C)c3C)-n3c(C)nnc32)C(C)(C)C)cc1", "target": "Platelet glycoprotein 4 (CD36, Homo sapiens, UniProt P16671)", "read-out": "binding", "technique": "SPR", "quantity": "Kd", "result": "9.6 µM"}
{"Structure (SMILES)": "COc1cc(/C=N/NC(=S)N/N=C\\c2ccc(Cl)c(Cl)c2)ccc1Oc1ccnc2cc(Cl)ccc12", "target": "AKR1B1", "read-out": "enzyme activity", "mode": "inhibitor", "technique": "absorbance", "quantity": "IC50", "result": "13.4 µM"}
{"Structure (SMILES)": "CCCCC(=O)Nc1ccc(-c2ccc3ncn(CCC)c(=O)c3c2)cn1", "target": "Phosphatidylinositol 5-phosphate 4-kinase type-2 gamma (PIP4K2C, Homo sapiens, UniProt Q8TBX8)", "read-out": "binding", "technique": "competition with immobilised ligand", "quantity": "Kd", "result": "0.00655 µM"}
{"Structure (SMILES)": "CCCCCCCP(=O)(C(C)C)C(C)C", "target": "TRPM8", "read-out": "calcium signal", "mode": "agonist", "quantity": "EC50", "result": "4.73 µM"}
{"Structure (SMILES)": "OC1(c2ccc(-c3ccnc4[nH]cc(F)c34)cc2)CCNCC1", "target": "LATS2", "read-out": "enzyme activity", "mode": "inhibitor", "technique": "radiometric", "quantity": "IC50", "result": "0.0057 µM"}
{"Structure (SMILES)": "COc1cc(/C=N/NC(=S)N/N=C/c2ccccc2)ccc1Oc1ccnc2cc(Cl)ccc12", "target": "AKR1B1", "read-out": "enzyme activity", "mode": "inhibitor", "technique": "absorbance", "quantity": "IC50", "result": "17.2 µM"}
{"Structure (SMILES)": "Cc1cc(-c2ccnc3[nH]cc(F)c23)cc(F)c1[C@@]1(O)[C@H](C)CN(C2COC2)C[C@@H]1C", "target": "LATS2", "read-out": "enzyme activity", "mode": "inhibitor", "technique": "radiometric", "quantity": "IC50", "result": "0.009 µM"}
{"Structure (SMILES)": "COc1cc(/C=N/NC(=S)NN=Cc2sccc2C)ccc1Oc1ccnc2cc(Cl)ccc12", "target": "AKR1B1", "read-out": "enzyme activity", "mode": "inhibitor", "technique": "absorbance", "quantity": "IC50", "result": "15.9 µM"}
{"Structure (SMILES)": "CCCCCCCCCP(=O)(C(C)C)C(C)C", "target": "TRPM8", "read-out": "ion current", "mode": "agonist", "technique": "patch clamp", "quantity": "EC50", "result": "24.8 µM"}
{"Structure (SMILES)": "NCCS(=O)(=O)O", "target": "SLC6A6", "read-out": "binding", "technique": "MST", "quantity": "Kd", "result": "0.71 µM"}
{"Structure (SMILES)": "CCOc1cccc(C2CC(=O)Nc3c2c(C)nn3-c2ccc3nncn3n2)c1 (centres unmarked)", "target": "DNA damage-binding protein 1 (DDB1, Homo sapiens, UniProt Q16531)", "read-out": "binding", "technique": "SPR", "quantity": "Kd", "result": "10 µM"}
{"Structure (SMILES)": "Fc1c[nH]c2nccc(-c3ccc(C4CCNCC4)cc3)c12", "target": "LATS2", "read-out": "enzyme activity", "mode": "inhibitor", "technique": "radiometric", "quantity": "IC50", "result": "0.011 µM"}
{"Structure (SMILES)": "COc1cc(/C=N/NC(=S)N/N=C\\c2ccc(CCl)cc2)ccc1Oc1ccnc2cc(Cl)ccc12", "target": "AKR1B1", "read-out": "enzyme activity", "mode": "inhibitor", "technique": "absorbance", "quantity": "IC50", "result": "20.4 µM"}
{"Structure (SMILES)": "NCCCC(=O)O", "target": "SLC6A6", "read-out": "binding", "technique": "MST", "quantity": "Kd", "result": "26 µM"}
{"Structure (SMILES)": "O=C1NC(c2cccc([N+](=O)[O-])c2)=CCN1c1ccccc1O", "target": "TRPM8", "read-out": "ion current", "mode": "agonist", "technique": "patch clamp", "quantity": "EC50", "result": "0.412 µM"}
{"Structure (SMILES)": "CCNC(=O)C1CC(C)CCC1C(C)C (centres unmarked)", "target": "TRPM8", "read-out": "calcium signal", "mode": "agonist", "quantity": "EC50", "result": "8.36 µM"}
